Experimental data gathered from unrelated publications.
Protocols differ between the studies behind these lines.
Target: Serine/threonine-protein kinase TAO1 (TAOK1, Homo sapiens, UniProt Q7L7X3)
Residues used in one study (Q7L7X3 1-1001): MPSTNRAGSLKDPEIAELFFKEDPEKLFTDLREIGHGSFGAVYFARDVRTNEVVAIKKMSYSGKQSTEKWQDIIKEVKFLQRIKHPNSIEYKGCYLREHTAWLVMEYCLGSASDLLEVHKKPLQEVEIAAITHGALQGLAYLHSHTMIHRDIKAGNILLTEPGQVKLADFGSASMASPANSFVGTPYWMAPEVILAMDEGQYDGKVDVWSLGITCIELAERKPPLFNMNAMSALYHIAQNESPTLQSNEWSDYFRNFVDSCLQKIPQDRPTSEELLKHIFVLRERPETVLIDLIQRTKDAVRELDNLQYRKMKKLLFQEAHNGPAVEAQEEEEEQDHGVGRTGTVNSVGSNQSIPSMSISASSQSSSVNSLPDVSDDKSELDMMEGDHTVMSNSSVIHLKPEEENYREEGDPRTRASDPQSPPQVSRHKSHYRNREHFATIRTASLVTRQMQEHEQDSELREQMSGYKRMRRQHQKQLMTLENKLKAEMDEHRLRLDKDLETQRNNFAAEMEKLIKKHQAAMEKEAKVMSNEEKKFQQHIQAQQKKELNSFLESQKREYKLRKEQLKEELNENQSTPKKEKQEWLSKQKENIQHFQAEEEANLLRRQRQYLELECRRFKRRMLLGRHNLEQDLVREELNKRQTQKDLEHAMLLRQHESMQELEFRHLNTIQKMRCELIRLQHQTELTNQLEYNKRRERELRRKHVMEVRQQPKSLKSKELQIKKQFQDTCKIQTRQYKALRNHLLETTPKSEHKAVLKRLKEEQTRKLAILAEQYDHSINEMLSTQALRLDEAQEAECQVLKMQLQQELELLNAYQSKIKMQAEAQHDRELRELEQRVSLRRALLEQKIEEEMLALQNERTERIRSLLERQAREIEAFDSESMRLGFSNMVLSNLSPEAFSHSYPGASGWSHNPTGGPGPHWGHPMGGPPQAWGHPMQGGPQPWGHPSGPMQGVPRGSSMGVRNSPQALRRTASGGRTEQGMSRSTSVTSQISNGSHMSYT

Structure (SMILES) | test | setting | remaining binding [%]
Cc1cnc(Nc2ccc(C(=O)N3CCC(N4CCCC4)CC3)cc2)nc1-c1cc2ccccc2s1 | binding, competition with immobilised ligand | 1 µM | 64
CC1CCCN1c1nccc(-c2cnn3ncccc23)n1 (centres unmarked) | binding | 1 µM | 100
C[C@@H](c1ccc(-n2cnc3c(N)ncnc32)cc1)N1CCc2nn(C)c(Cc3ccccc3)c2C1=O | binding, competition with immobilised ligand | 0.1 µM | 90
CNCc1ccccc1-c1csc([C@H](C)Nc2nc(C)nc3cc(OC)c(OC)cc23)c1 | cell-free assay, competition with immobilised ligand | 1 µM | 100
c1cncc(-c2cccc(Nc3nccc(NC4CCCCC4)n3)c2)c1 | binding, competition with immobilised ligand | 10 µM | 97
N[C@H]1CCN(c2nccc(-c3cnn4ncccc34)n2)C1 | binding | 1 µM | 87
CNC(=O)c1ccccc1Nc1cc(Nc2ccc(N3CCOCC3)cc2OC)ncc1C(F)(F)F | binding, competition with immobilised ligand | 1 µM | < 10
COc1cccc(CNC(=O)c2nc3scc(COCc4ccc(C(=O)O)cc4)c3c(=O)[nH]2)c1 | cell-free assay, competition with immobilised ligand | 1 µM | 69.5
O=C(NCC1CCOCC1)c1n[nH]cc1NC(=O)c1c(F)cccc1F | binding, competition with immobilised ligand | 1 µM | 83
C[C@@H]1CCN(c2nccc(-c3cnn4ncccc34)n2)C1 | binding | 1 µM | 83
CN([C@@H]1CCc2c(CC(=O)O)c3ccccc3n2C1)S(=O)(=O)c1ccc(F)cc1 | cell-free assay, competition with immobilised ligand | 1 µM | 93
c1cnn2ncc(-c3ccnc(N4CCC45COC5)n3)c2c1 | binding | 1 µM | 58
O=C(O)[C@@H]1[C@@H](Cn2nnc3ccccc3c2=O)CC[C@H]1C(=O)c1ccc(OCCC2CCOCC2)cc1 | cell-free assay, competition with immobilised ligand | 1 µM | 100
CCN1CCN(Cc2ccc(C(=O)Nc3ccc(C)c(Oc4ccc5c(c4)CC(=O)N5)c3)cc2C(F)(F)F)CC1 | binding, competition with immobilised ligand | 1 µM | 100
COc1ccnn2ncc(-c3ccnc(N(C)C)n3)c12 | binding | 1 µM | 81
O=C(NCc1ncc(C(F)(F)F)cc1Cl)c1ccc2c(c1)C1(CCS(=O)(=O)CC1)[C@@H](C1CC1)N2S(=O)(=O)c1ccc(F)cc1 | cell-free assay, competition with immobilised ligand | 1 µM | 91
COc1cnc(Nc2cccc(S(N)(=O)=O)c2)nc1N1CCN(c2ccccc2)C(=O)C1 | binding, competition with immobilised ligand | 1 µM | 86
CC(=O)Nc1c(C(C)=O)c(=O)n(C)c2nc(-c3ccc(Cl)cc3Cl)c(-c3ccc(Cl)cc3)cc12 | cell-free assay, competition with immobilised ligand | 1 µM | 89
CN(C)c1nccc(-c2cnc3ncccn23)n1 | binding | 1 µM | 59
O=C(c1ccc(Nc2ncc(Cl)c(-c3cc4ccccc4s3)n2)cc1)N1CCC(N2CCCC2)CC1 | binding, competition with immobilised ligand | 1 µM | 50
Cc1cnn2ncc(-c3ccnc(N(C)C)n3)c2c1 | binding | 1 µM | 92
O=C(c1ccc(Nc2nccc(-c3cc4ccccc4s3)n2)cc1)N1CCC(N2CCCC2)CC1 | binding, competition with immobilised ligand | 1 µM | 82
COc1ncc2cc3ccccc3nc2c1C#N | cell-free assay, competition with immobilised ligand | 5 µM | 100
